Data on 15 compounds can be found in ChEMBL document CHEMBL1131622, “(+/-)-trans-2-[3-methoxy-4-(4-chlorophenylthioethoxy)-5-(N-methyl-N- hydroxyureidyl)methylphenyl]-5-(3,4, 5-trimethoxyphenyl)tetrahydrofuran (CMI-392), a potent dual 5-lipoxygenase inhibitor and platelet-activating factor receptor antagonist” (J Med Chem, 1998).

Each structure is given as a SMILES string. Values joined by “and” are separate entries in the source; they are usually repeats but may differ in a detail not shown here. Identical values can stand only once.

Data set [1] addresses T1, Polyunsaturated fatty acid 5-lipoxygenase (Rattus norvegicus, UniProt P12527).
T1 sequence (P12527 whole entry): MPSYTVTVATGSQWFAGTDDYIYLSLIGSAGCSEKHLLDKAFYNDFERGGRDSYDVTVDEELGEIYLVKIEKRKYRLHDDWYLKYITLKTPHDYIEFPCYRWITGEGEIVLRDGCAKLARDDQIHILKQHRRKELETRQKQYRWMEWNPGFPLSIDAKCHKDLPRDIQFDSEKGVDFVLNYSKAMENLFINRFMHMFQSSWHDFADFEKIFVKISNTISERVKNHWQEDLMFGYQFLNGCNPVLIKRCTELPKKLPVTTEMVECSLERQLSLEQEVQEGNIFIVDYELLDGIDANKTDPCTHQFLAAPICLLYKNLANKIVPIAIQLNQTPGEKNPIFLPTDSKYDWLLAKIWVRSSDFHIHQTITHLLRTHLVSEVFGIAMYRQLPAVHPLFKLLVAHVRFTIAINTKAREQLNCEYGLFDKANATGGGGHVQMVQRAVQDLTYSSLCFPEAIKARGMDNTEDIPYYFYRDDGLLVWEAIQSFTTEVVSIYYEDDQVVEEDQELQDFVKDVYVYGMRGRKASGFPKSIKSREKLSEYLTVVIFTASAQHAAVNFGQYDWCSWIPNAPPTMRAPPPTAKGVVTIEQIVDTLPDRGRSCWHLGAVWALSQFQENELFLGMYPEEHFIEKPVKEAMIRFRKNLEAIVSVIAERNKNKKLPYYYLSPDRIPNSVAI
As to the kind of experiment: 5-lipoxygenase inhibitory activity determined by measuring the conversion of [14C]arachidonic acid to leukotrienes in RBL-2H3 cell using thin-layer chromatography. In kind it is cell-based. In short, it runs like this:
(§1)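 Lysate plus compound (DMSO) in buffer with 0.1 M NaCl, 0.7 mM CaCl2, 20 min room temperature, then [14C]AA substrate mix 5 min 37 °C. Products extracted, resolved by silica TLC, autoradiography/densitometry; IC50 by regression.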

The species named for data set [2] is Homo sapiens. Put plainly: (§2) Compound was evaluated for inhibiting production of LTB4 in calcium Ionophore (A23187) activated human whole blood. In kind it is functional. In short, it runs like this: (§3)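 Heparinized human whole blood (1 mL) preincubated with compound in DMSO 15 min at 37 °C, then stimulated with A23187 (50 μM final) 30 min at 37 °C; plasma LTB4 measured by EIA. IC50 by regression; percent inhibition also reported at 3 μM.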

The subject of data set [3] is Mus musculus. As to the kind of experiment: In vivo inhibition against PAF induced hemoconcentration in mice at a concentration of 3 mg/kg. It is filed as functional. In short, it runs like this: (§4)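 Mice given compound iv at 3 mg/kg in 0.5% DMSO saline, then PAF (10 μg, in 0.25% BSA/saline) iv by tail vein 15 min later. Tail blood taken 15 min after PAF for hematocrit; percent inhibition relative to vehicle control.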

In data set [4] the test system is Mus musculus. As to the kind of experiment: In vivo inhibition against arachidonic acid induced ear Edema in mice at a concentration of 3 mg/kg. In kind it is functional. An outline of the steps: (§5)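 Compound given iv at 3 mg/kg in 0.5% DMSO saline 15 min before topical arachidonic acid (0.5 mg in acetone/pyridine/water 97:2:1) on both ears of mice. Sacrifice at 1 h; 7-mm ear punches weighed, edema as mean wet weight.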

The target in data set [5] is Platelet-activating factor receptor (Homo sapiens, UniProt P25105). Put plainly: Displacement of [3H]PAF from PAF receptor of human platelet membranes. (Displacement assays read how much labelled ligand stays bound in the presence of the test substance.)
Platelet-activating factor receptor, sequence (P25105 whole entry): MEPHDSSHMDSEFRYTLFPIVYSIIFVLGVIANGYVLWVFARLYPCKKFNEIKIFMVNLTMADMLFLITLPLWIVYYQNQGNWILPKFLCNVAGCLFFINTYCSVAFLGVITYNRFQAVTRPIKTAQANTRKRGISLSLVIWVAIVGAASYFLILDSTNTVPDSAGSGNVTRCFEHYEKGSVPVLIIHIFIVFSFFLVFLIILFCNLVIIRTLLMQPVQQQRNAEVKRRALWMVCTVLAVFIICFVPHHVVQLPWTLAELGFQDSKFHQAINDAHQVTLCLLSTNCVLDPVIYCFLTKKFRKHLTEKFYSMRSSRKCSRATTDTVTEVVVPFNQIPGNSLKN
The target in data set [6] is T1, Polyunsaturated fatty acid 5-lipoxygenase. Put plainly: Inhibition of 5-lipoxygenase mediated conversion of [14C]arachidonic acid to leukotrienes in RBL-2H3 cells. In kind it is cell-based. In short, it runs like this:
as §1

The species entered for data set [7] is Homo sapiens. The data set is described as §2. It is filed as functional. The arrangement: concentration or dose not given beside the values. In short, it runs like this:
as §3

Data set [8] in a line: Half-life was determined. The following applies: human. In kind it is ADME.
For data set [9], the species on record is Homo sapiens. As to the kind of experiment: In vitro inhibition of LTB4 production in human whole blood. In kind it is functional. In short, it runs like this:
as §3

The test system of data set [10] is Mus musculus. Put plainly: (§6) In vivo activity against acute TPA-induced ear edema in mouse. It is filed as functional. In short, it runs like this:
(§7)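 Mice, 8 per group, TPA in acetone (10 μL) applied topically to both ear surfaces with or without drug. Sacrifice at 6 h; punch biopsies weighed, MPO measured spectrophotometrically in homogenized tissue, histology also done; compared with maximal control.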

Data set [11] has as its system Mus musculus. As to the kind of experiment: In vivo activity against arachidonic acid induced ear edema in mouse. It is filed as functional. In short, it runs like this:
as §5

Data set [12] deals with Mus musculus. Put plainly: In vivo activity against chronic TPA-induced ear edema in mouse. In kind it is functional. In short, it runs like this: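 Mice, 8 per group, TPA in acetone (10 μL) applied topically to both ears once a day every 2 days for 10 days. Drug applied topically twice daily over the last 3 days. Punch biopsies weighed; MPO measured spectrophotometrically; histology also done.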

Data set [13] relates to Mus musculus. The description is as §6. In kind it is functional. In short, it runs like this: as §7
The source holds these as a separate data set.

A short description of data set [14]: In vivo activity against platelet activating factor (PAF)-induced hemoconcentration in mouse. In kind it is functional. An outline of the steps: as §4

`CCCCN(O)C(=O)Nc1cc([C@@H]2CC[C@@H](c3cc(OC)c(OC)c(OC)c3)O2)cc(OC)c1OCCSc1ccc(Cl)cc1` (racemic): the results for the IC50 in [1], in [2] and in data set [5] were 58 nM, 6500 nM and 20 nM, respectively. Moreover, the inhibition in vivo (usually the change of the read-out against control, counted positive when it falls) at 3 mg/kg is 43% in data set [3] and 39% in data set [4].
Turning to `CCCCN(O)C(=O)Nc1cc([C@@H]2CC[C@@H](c3cc(OC)c(OC)c(OC)c3)O2)cc(OC)c1OCCSc1c(F)c(F)cc(F)c1F` (racemic), the results for the half-maximal inhibitory concentration (IC50) in data set [6] and in data set [5] were 118 nM and 2 nM, respectively. The Inhibition (usually the relative decrease from the control value, in per cent) in [7] amounted to 3%. For the same compound, the results for the inhibition in vivo at 3 mg/kg in data set [3] and in data set [4] were 59% and 30%, respectively.
As to `CCCCN(O)C(=O)Nc1cc([C@@H]2CC[C@@H](c3cc(OC)c(OC)c(OC)c3)O2)cc(OC)c1OCCSc1ccc(Cl)c(Cl)c1` (racemic), the IC50 (in general, the concentration at which inhibition is half-maximal) came to 17 nM in data set [6] and 45 nM in data set [5]. In addition, in data set [7], the Inhibition was found to be 61%. In addition, the inhibition in vivo at 3 mg/kg in [3] and in data set [4] was 26% throughout.
In the case of `CCCCN(O)C(=O)Nc1cc([C@@H]2CC[C@@H](c3cc(OC)c(OC)c(OC)c3)O2)cc(OC)c1OCCSc1ccc(Br)cc1` (racemic), the results for the half-maximal inhibitory concentration (IC50) in [6], in data set [2] and in data set [5] were 19 nM, 1200 nM and 21 nM, respectively.
Consider `CCCCN(O)C(=O)Nc1cc([C@@H]2CC[C@@H](c3cc(OC)c(OC)c(OC)c3)O2)cc(OC)c1OCCSc1ccccc1Br` (racemic), for which the IC50 in data set [6] came out at 33 nM; in data set [5], 23 nM. Also, the Inhibition in [7] came out at 48%. Moreover, the inhibition in vivo at 3 mg/kg in data set [3] turned out to be 34%; in data set [4], 26%.
As for `CCCCN(O)C(=O)NCc1cc([C@@H]2CC[C@@H](c3cc(OC)c(OC)c(OC)c3)O2)cc(OC)c1OCCSc1ccc(Cl)cc1` (racemic), the Inhibition in data set [7] came to 26%. In data set [5], this compound registered a 50% inhibitory concentration (IC50) of 167 nM.
With `CC(C#Cc1ccc(Oc2ccc(F)cc2)o1)N(O)C(N)=O` (stereo not drawn), the 50% inhibitory concentration (IC50) in [6] turned out to be 298 nM; in data set [2] it was 100 nM.
Regarding `CCCCN(O)C(=O)Nc1cc([C@@H]2CC[C@@H](c3cc(OC)c(OC)c(OC)c3)O2)cc(OC)c1OCCS(=O)(=O)c1c(F)c(F)cc(F)c1F` (racemic), the IC50 was 520 nM in data set [6] and 285 nM in [5]. Besides, the results for the inhibition in vivo at 3 mg/kg in [3] and in [4] were 50% and 12%, respectively.
As for `CCCCN(O)C(=O)Nc1cc([C@@H]2CC[C@@H](c3cc(OC)c(OC)c(OC)c3)O2)cc(OC)c1OCCSc1cccc(Br)c1` (racemic), the concentration for half-maximal inhibition (IC50) came out at 43 nM in [6], 7500 nM in data set [2] and 22 nM in data set [5]. Besides, the inhibition in vivo at 3 mg/kg in data set [3] was found to be 28%; in [4], 40%.
On to `CCCCN(O)C(=O)Nc1cc([C@@H]2CC[C@@H](c3cc(OC)c(OC)c(OC)c3)O2)cc(OC)c1OCCSc1ccc(OC)cc1` (racemic), for which the concentration for half-maximal inhibition (IC50) came out at 71 nM in data set [6] and 39 nM in data set [5]. Further, in [7], the Inhibition is recorded as 32%. Moreover, the inhibition in vivo at 3 mg/kg came out at 24% in data set [3] and 3% in [4].
Consider `COc1cc([C@@H]2CC[C@@H](c3cc(OC)c(OC)c(OC)c3)O2)cc(CNC(=O)N(C)O)c1OCCSc1ccc(Cl)cc1` (racemic), for which the concentration for half-maximal inhibition (IC50) in data set [6] is 100 nM; in [9], 7800 nM; in data set [2], 7800 nM; in [5], 10 nM. Also, the half-life (as a rule, how long it takes for the measured level to halve) in data set [8] was 30 min. The ED50 in data set [10] was 299 ug ear-1; in [11] it was 1.8 mg/kg; in data set [12], 552 ug ear-1 and 580 ug ear-1; in data set [13], 269 ug ear-1; in data set [14], 2.2 mg/kg. In addition, the inhibition in vivo at 3 mg/kg in data set [3] came to 56%; in [4], 46%.
For the compound `CCCCN(O)C(=O)Nc1cc([C@@H]2CC[C@@H](c3cc(OC)c(OC)c(OC)c3)O2)cc(OC)c1OCCC`, the IC50 in data set [2] turned out to be 3500 nM.
Take `CCCCN(O)C(=O)Nc1cc([C@@H]2CC[C@@H](c3cc(OC)c(OC)c(OC)c3)O2)cc(OC)c1OCCS(=O)(=O)c1ccccc1Br` (racemic): the half-inhibitory concentration (IC50) came to 161 nM in data set [6] and 25 nM in [5]. The Inhibition in data set [7] was found to be 19%. The compound also returned an inhibition in vivo at 3 mg/kg in [3] of 60%.
`CCCCN(O)C(=O)Nc1cc([C@@H]2CC[C@@H](c3cc(OC)c(OC)c(OC)c3)O2)cc(OC)c1OCCS(=O)(=O)c1ccc(Br)cc1` (racemic): the Inhibition in data set [7] is given as 72%. In addition, the inhibition in vivo at 3 mg/kg in [3] is 29%; in data set [4], 35%. Also, in [5], the half-maximal inhibitory concentration (IC50) was determined as 38 nM.
As to `CC(c1cc2ccccc2s1)N(O)C(N)=O` (stereo not drawn) [ZILEUTON], the Inhibition in [7] came out at 1%.
